# Bioassay records: PubChem, several laboratories
# Sampled rows, rich in hits. Any-hit rate of the full collection: about 1.3%.
# UCH37 inh = human UCH37 deubiquitinating enzyme inhibition; purified proteasome/UCH37, Ub-AMC cleavage fluorescence; inhibition, % (no concentration beside the values); 0.33% of 330,000 active; AID 588478;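 active = mean inhibition over replicate wells above about 20%, limit read from the data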;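 note: 0% = compound-free wells with enzyme and 100% = wells lacking proteasome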
#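 Reagent: Ub-AMC substrate; assay system: Proteasome-associated human UCH37 deubiquitinase; controls: no-proteasome and no-compound wells; read-out: % inhibition of Ub-AMC cleavage fluorescence; timing: 30 min preincubation with enzyme, 25 min cleavage at room temperature; signal: AMC fluorescence from Ub-AMC cleavage, excitation 355 nm, emission 460 nm; buffer or medium: Tris-HCl pH 7.4 plus ovalbumin, ATP-MgCl2, DTT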
# CASP6 VEID inh = caspase-6 (human) enzyme inhibition. purified caspase-6, Z-VEID-R110 cleavage fluorescence. P55212. 0.53% of 350,000 active. inhibition, % at 12.5 µM;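 active = mean inhibition across replicates at least about 35%, with every replicate also reaching that limit, limit read from the data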;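 note: 0% = median of neutral control wells and 100% = no fluorescence left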
# TDP2 absorb = TDP2 (human) inhibition, absorbance primary screen | O95551 | recombinant TDP2, T5PNP hydrolysis, p-nitrophenol absorbance 415 nm | inhibition, % at 12.8 µM | 0.34% of 370,000 active | AID 720702;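 active = inhibition above the mean of all tested compounds plus 3 SD, set per campaign, cut at about 25% in these data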;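 note: 0% = DMSO with enzyme and 100% = buffer with substrate but no TDP2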
#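 Test system: human TDP2 enzyme; Input: 120 nM TDP2 per well; Buffer or medium: Mg2+-containing Tris-HCl buffer, pH 7.5; Reagent: 5 mM T5PNP; Dosing: 12.8 µM single point, 1% DMSO; Incubation: reaction 2 h, 37 °C; Detection: p-Nitrophenol epi absorbance; Read-out: % inhibition relative to enzyme-containing and enzyme-free wells; Replicates: single well per compound.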
# NSD2 HMT inh = blocks human histone methyltransferase NSD2. O96028. inhibition, % at 12.5 µM. NSD2 peptide methylation, AlphaScreen, 120 min. AID 743445. 0.54% of 310,000 active; in the data active = inhibition above about 50%
# Target sequence (O96028 whole entry, looked up): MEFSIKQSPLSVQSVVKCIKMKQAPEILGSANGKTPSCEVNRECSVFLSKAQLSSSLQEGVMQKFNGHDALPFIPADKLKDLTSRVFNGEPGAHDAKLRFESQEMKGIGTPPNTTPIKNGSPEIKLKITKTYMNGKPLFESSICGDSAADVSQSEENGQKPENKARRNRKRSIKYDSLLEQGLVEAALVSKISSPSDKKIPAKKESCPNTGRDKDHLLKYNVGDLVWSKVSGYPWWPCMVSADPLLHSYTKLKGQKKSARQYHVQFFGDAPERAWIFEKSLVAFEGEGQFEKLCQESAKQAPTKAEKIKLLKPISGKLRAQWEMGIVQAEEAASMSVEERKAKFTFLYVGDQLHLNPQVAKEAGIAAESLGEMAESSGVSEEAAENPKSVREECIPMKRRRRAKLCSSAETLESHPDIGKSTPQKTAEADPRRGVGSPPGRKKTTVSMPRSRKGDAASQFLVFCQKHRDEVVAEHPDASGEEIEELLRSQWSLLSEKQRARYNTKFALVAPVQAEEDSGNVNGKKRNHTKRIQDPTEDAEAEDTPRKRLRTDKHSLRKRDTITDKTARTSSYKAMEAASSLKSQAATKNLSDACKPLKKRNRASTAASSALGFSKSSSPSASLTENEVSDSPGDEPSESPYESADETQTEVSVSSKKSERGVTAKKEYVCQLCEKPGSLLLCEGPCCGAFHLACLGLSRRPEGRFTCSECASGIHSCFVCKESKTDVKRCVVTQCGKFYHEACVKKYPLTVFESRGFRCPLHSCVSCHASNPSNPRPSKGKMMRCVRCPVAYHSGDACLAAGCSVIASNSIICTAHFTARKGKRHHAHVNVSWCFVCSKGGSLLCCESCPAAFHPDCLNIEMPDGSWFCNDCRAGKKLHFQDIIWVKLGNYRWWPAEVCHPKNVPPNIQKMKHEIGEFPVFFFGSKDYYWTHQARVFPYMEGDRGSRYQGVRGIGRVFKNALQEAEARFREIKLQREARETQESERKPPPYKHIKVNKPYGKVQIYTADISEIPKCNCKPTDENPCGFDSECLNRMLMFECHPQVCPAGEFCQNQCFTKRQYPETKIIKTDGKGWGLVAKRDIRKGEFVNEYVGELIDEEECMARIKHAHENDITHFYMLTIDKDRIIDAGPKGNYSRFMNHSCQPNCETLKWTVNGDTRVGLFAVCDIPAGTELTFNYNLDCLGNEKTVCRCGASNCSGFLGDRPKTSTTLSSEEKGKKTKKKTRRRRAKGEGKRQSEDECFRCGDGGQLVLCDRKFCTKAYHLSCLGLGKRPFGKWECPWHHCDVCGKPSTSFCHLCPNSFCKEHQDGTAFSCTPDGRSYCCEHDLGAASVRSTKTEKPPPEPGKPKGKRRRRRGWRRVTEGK
# LEDGF integ inh = blocks HIV-1 LEDGF/p75-dependent DNA integration; TR-FRET IN-LEDGF/p75 DNA integration, Eu/Cy5; 0.64% of 370,000 active; inhibition, % at 3.7 µM; AID 743269;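 active = inhibition above the screen-wide mean plus 3 SD, cut at about 13% in these data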;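 note: signal is the Cy5 over europium emission ratio at 671 and 618 nm; 0% = plate median of compound wells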
# UCH37 confirm = reconfirmed inhibitor of human deubiquitinase UCH37. 27% of 480 active. shares compounds with UCH37 inh. inhibition, % at 20 µM. AID 624100. Proteasome-bound UCH37, Ub-AMC cleavage fluorescence;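 active = average inhibition over replicates above about 50%, so the earlier screening hit is confirmed, limit read from the data; inactive = the rest, counted as false positives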;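 note: based on cleavage rate fitted by regression over a 30 min kinetic read; 0% = proteasome plus Ub-AMC and 100% = Ub-AMC without proteasome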
# Numbers without * were called inactive; . = not tested or not shown.
SMILES,UCH37 inh,CASP6 VEID inh,TDP2 absorb,NSD2 HMT inh,LEDGF integ inh,UCH37 confirm
CCc1n[nH]c(=S)n1N=Cc1ccc(-c2ccc(Br)cc2)o1,-3,.,.,.,.,.
COc1ccc(C)cc1S(=O)(=O)NCCC1=CCCCC1,58*,-2,5,0,0,8
COc1ccc(N2CC(C(=O)Nc3nnc(SCC(=O)NC(C)(C)C)s3)CC2=O)cc1 (configuration not stated),2,3,3,-2,-1,.
COc1cc(C=NNC(=O)c2cccc([N+](=O)[O-])c2)ccc1OCc1ccccc1,1,.,.,.,.,.
CC(C)c1ccc(NC(=O)C2CC(=O)N=C(N)S2)cc1 (configuration not stated),26*,.,12,4,1,55*
COc1ccccc1NC(=O)COc1ccccc1C(=O)c1cnn(-c2ccccc2)c1,37*,-3,-10,-2,1,-6
CC(NC(=O)COC(=O)c1ccc([N+](=O)[O-])o1)c1ccccc1 (configuration not stated),26*,17,8,35,2,7
CCOc1ccc(C2/C(=C(/O)c3ccc(F)cc3)C(=O)C(=O)N2CCCN(C)C)cc1 (configuration not stated),35*,.,0,.,2,16
CCc1nnc(NS(=O)(=O)c2ccc(Nc3ccc([N+](=O)[O-])c4nonc34)cc2)s1,35*,25,3,16,2,31
COc1cccc(C=NNC(=O)Cn2cnc3c2c(=O)n(C)c(=O)n3C)c1,5,.,.,.,.,.
Cc1[nH][nH]c(=O)c1C(c1ccc(-c2ccc(Cl)c(Cl)c2)o1)c1c(C)[nH][nH]c1=O,42*,.,64*,.,3,27
COCCn1c(COc2ccc(C)cc2)nc2ccccc21,36*,.,-14,-5,-1,3
CCCN1C=CC(=CC=C(C#N)C#N)C=C1,38*,-3,-18,3,0,26
Cc1ccoc1C(=O)NCCCNC(=O)c1occc1C,48*,.,23,-57,1,6
O=C(NC1=C(Nc2ccc(Cl)cc2)C(=O)c2ccccc2C1=O)c1ccccc1,9,23,5,27,-1,.
Cc1ccc(N2C(=O)/C(=C\c3ccco3)SC2=S)cc1,3,.,-15,.,6,.
COc1ccc(-n2nc(C(=O)NCC(=O)NCCC3=CCCCC3)c3ccccc3c2=O)cc1OC,36*,3,2,1,-4,54*
Cc1ccc(C(=O)NNc2cc(N3CCCC3)nc(N3CCCC3)n2)cc1,49*,.,.,.,.,50*
COc1cc(C=NNC2=NS(=O)(=O)c3ccccc32)cc(OC)c1OC,17,.,.,.,.,.
N#CC(=NNc1ccc([N+](=O)[O-])cc1)C(N)=S,29*,.,.,.,.,19
N#C/C(=C\c1ccc(N2CCOCC2)o1)C(=O)NC1CCCCC1,30*,3,0,1,1,20
C=CCOc1ccc(C2/C(=C(/O)c3ccc(OC)cc3)C(=O)C(=O)N2CCN2CCNCC2)cc1 (configuration not stated),55*,0,-11,0,2,7
Cc1cc(C(=O)NN=Cc2ccncc2)c2ccccc2n1,1,.,.,.,.,.
NC(=NOC(=O)CCC1CCCC1)c1cccc([N+](=O)[O-])c1,1,.,.,.,.,.
Cc1ccc(S(=O)(=O)/N=C2\C=C(Nc3ccc(O)cc3)C(=O)c3ccccc32)cc1,48*,.,.,34,.,5
SMILES,UCH37 inh,CASP6 VEID inh,TDP2 absorb,NSD2 HMT inh,LEDGF integ inh,UCH37 confirm
CCOc1ccc(S(=O)(=O)NCCC2=CCCCC2)c2ccccc12,2,.,-13,23,2,.
COc1ccccc1/C=C1/SC(=S)N(CCC(=O)Nc2cccnc2)C1=O,8,-5,-6,-6,-4,.
COc1ccc(OC)c(C2/C(=C(/O)c3cnn(-c4ccccc4)c3C)C(=O)C(=O)N2CCN(C)C)c1 (configuration not stated),35*,-3,3,0,5,14
O=C(CNc1cccc(C(F)(F)F)c1)NN=Cc1ccccc1C(=O)O,3,.,.,.,.,.
O=C(NN=Cc1ccc(Cl)s1)c1cccs1,2,.,.,.,.,.
Clc1ccc(Nc2nc(-c3ccncc3)cs2)cc1,49*,.,-1,0,-2,27
Cc1cccc(NC(=O)COC(=O)COc2ccc3c(c2)CCC3)c1,4,-4,-1,0,-1,.
O=C1C(N2CCOCC2)=Cc2cccc3cccc1c23,.,-4,5,16,7,.
COc1ccc(CNC(=O)CC(C)=NNC(=O)C(c2ccccc2)c2ccccc2)cc1,0,.,.,.,.,.
Cc1cc(C(=O)C[N+]2(C)CCOCC2)c(C)n1-c1ccc(Br)cc1,45*,-2,6,3,0,-1
O=C(O)CN1C(=O)/C(=C\c2cccc(OCc3ccccc3F)c2)SC1=S,17,21,-3,16,6,.
N#C/C(=C\c1ccc(N2CCOCC2)o1)C(=O)NCC1CCCO1 (configuration not stated),31*,34,0,4,1,40
Cc1ccccc1-n1c(=O)cc(N2CCc3ccccc3C2)[nH]c1=O,27*,16,-2,3,1,32
Cc1cc(C)nc(N=C(NC(=O)c2ccccc2)Nc2ccccc2)n1,-1,.,.,.,.,.
CC(C)NC(=O)/C(C#N)=C/c1ccc(N(C)C)o1,32*,-2,3,5,0,34
CCOC(=O)c1c(N2C(=O)CC(Sc3ccccc3C(=O)O)C2=O)sc(C)c1C (configuration not stated),2,1,-8,5,-3,.
O=c1cc(CSc2nnc(NC3CCCCC3)s2)nc2sccn12,1,6,-6,2,-8,.
Cn1cccc1C=NNC(=O)c1cccc(OC(F)(F)C(F)F)c1,5,.,.,.,.,.
CCN1/C(=C\C=C(C(C)=O)C(C)=O)Sc2ccccc21,39*,.,-9,5,1,39
CCc1ccccc1OCC(=O)Nc1cccc(S(=O)(=O)NCc2ccco2)c1,1,4,-5,.,-2,.
CCOc1ccc(C(=O)NCCC2=CCCCC2)cc1OCC,32*,5,-13,4,3,35
O=C(O)CN1C(=O)/C(=C\c2cccc(OCc3ccc(Cl)cc3)c2)SC1=S,28*,28,5,22,2,82*
CCOC(=O)NN=C(C)c1cccc(-n2cnnn2)c1,3,.,.,.,.,.
